Assay results: ChEMBL document CHEMBL1152609, “Synthesis and pharmacological exploitation of clioquinol-derived copper-binding apoptosis inducers triggering reactive oxygen species generation and MAPK pathway activation” (2009)
Calls of active or inactive are those of the source. The rule behind the calls is not given here.

Tests used:
HeLa [1] = assay: Growth inhibition of human HeLa cells after 48 hrs by MTT assay in presence of 10% FBS supplemented DMEM medium; type: functional
Outline: (§1)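 Cells seeded at 5 × 10³/well and allowed 24 h to attach, then exposed to compound (DMSO stock) or vehicle for 48 h in 10% FBS DMEM at 37 °C, 5% CO₂. MTT (2 mg/mL in PBS) added for a further 2 h; formazan dissolved in DMSO and read at 570 nm. Inhibition = (1 − At/Ac) × 100. GI₅₀ interpolated from dose-response curves; mean ± SEM of 4–6 experiments; top concentration 40 μM.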

[2] = Growth inhibition of human BT-483 cells after 48 hrs by MTT assay in presence of 10% FBS supplemented DMEM medium; type: functional; conditions: BT-483, 48 h; outline: as §1
HeLa [3] = assay: Activation of ERK phosphorylation in human HeLa cells at 1 uM in presence of 10 uM CuCl2 after 24 hrs by Western blot; type: cell-based
Outline: (§2)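 HeLa cells grown in DMEM with 10% FBS, 2 mM glutamine and penicillin/streptomycin at 37 °C, 5% CO₂. Treated cells were lysed and the extracts run on Western blot. Membranes were blocked overnight at 4 °C in TBST/5% non-fat milk. Probed with phospho- and total ERK1/2, p38 and JNK antibodies, then anti-mouse or anti-rabbit IgG (1:10,000, 1 h, RT), with ECL detection.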

[4] = Activation of JNK phosphorylation in human HeLa cells at 1 uM in presence of 10 uM CuCl2 after 24 hrs by Western blot; type: cell-based; outline: as §2
[5] = target: T1, MAP kinase p38 (Homo sapiens) (UniProt O15264+Q15759+Q16539+P53778); assay: Activation of p38 phosphorylation in human HeLa cells at 1 uM in presence of 10 uM CuCl2 after 24 hrs by Western blot; type: cell-based; outline: as §2
HeLa [6] = assay: Activation of ERK phosphorylation in human HeLa cells at 1 uM in presence of 10 uM CuCl2 after 48 hrs by Western blot; type: cell-based; outline: as §2
[7] = Activation of JNK phosphorylation in human HeLa cells at 1 uM in presence of 10 uM CuCl2 after 48 hrs by Western blot; type: cell-based; outline: as §2
[8] = Growth inhibition of human SKHep cells after 48 hrs by MTT assay in presence of 10% FBS supplemented DMEM medium; type: functional; outline: as §1
[9] = Growth inhibition of human CE81T cells after 48 hrs by MTT assay in presence of 10% FBS supplemented DMEM medium; type: functional; outline: as §1
HeLa [10] = assay: Growth inhibition of human HeLa cells after 48 hrs by MTT assay in presence of 1 uM CuCl2; type: functional; outline: as §1
HeLa [11] = assay: Growth inhibition of human HeLa cells after 48 hrs by MTT assay in presence of 10 uM CuCl2; type: functional; outline: as §1
HeLa [12] = assay: Growth inhibition of human HeLa cells after 48 hrs by MTT assay in presence of 50 uM CuCl2; type: functional; outline: as §1
HeLa [13] = assay: Growth inhibition of human HeLa cells after 48 hrs by MTT assay in presence of 50 uM ZnCl2; type: functional; outline: as §1
HeLa [14] = assay: Growth inhibition of human HeLa cells after 48 hrs by MTT assay in presence of 100 uM ZnCl2; type: functional; outline: as §1
HeLa [15] = assay: Induction of apoptosis in human HeLa cells assessed as accumulation at subG1 phase at 1 uM after 24 hrs using propidium iodide staining by flow cytometry; type: functional
Outline: (§3)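 HeLa cells exposed 24 h to test agent; controls were 0.5% DMSO and untreated cells. Optional additions were CuCl₂ 10 μM, tempol 1 mM or z-VAD. Cells were fixed in 80% ethanol and held at −20 °C. They were then stained 30 min at room temperature in the dark with PI 0.08 mg/mL, 0.1% Triton X-100 and RNase A 0.2 mg/mL in PBS. Subdiploid (sub-G1) fraction was quantified by flow cytometry as % of all events.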

HeLa [16] = assay: Induction of apoptosis in human HeLa cells assessed as accumulation at subG1 phase at 1 uM in presence of 10 uM CuCl2 after 24 hrs using propidium iodide staining by flow cytometry; type: functional; outline: as §3
HeLa [17] = assay: Induction of apoptosis in human HeLa cells assessed as accumulation at subG1 phase at 2 uM after 24 hrs using propidium iodide staining by flow cytometry; type: functional; outline: as §3
HeLa [18] = assay: Induction of apoptosis in human HeLa cells assessed as accumulation at subG1 phase at 1 uM in presence of 10 uM CuCl2 and 1 mM tempol after 24 hrs using propidium iodide staining by flow cytometry; type: functional; outline: as §3
HeLa [19] = assay: Induction of apoptosis in human HeLa cells assessed as accumulation at subG1 phase at 1 uM in presence of 10 uM CuCl2 and 10 uM caspase inhibitor z-VAD after 24 hrs using propidium iodide staining by flow cytometry; type: functional; outline: as §3
HeLa [20] = assay: Stimulation of reactive oxygen species in human HeLa cells at 1 uM in presence of 5 uM CuCl2 after 1 hr by dihydroethidium dye based fluorescence assay; type: functional, cell-based
Outline: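 HeLa cells grown in DMEM with 10% FBS, 2 mM glutamine, penicillin/streptomycin at 37 °C, 5% CO2. Compound given with CuCl2, with or without tempol 1 mM; 0.5% DMSO control, untreated blank. Dihydroethidium 5 µmol/L loaded 30 min, PBS wash, epifluorescence microscopy; four separate cultures, two to six coverslips each.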

[21] = target: T1, MAP kinase p38 (Homo sapiens); assay: Activation of p38 phosphorylation in human HeLa cells at 1 uM in presence of 10 uM CuCl2 after 48 hrs by Western blot; type: cell-based; outline: as §2
HeLa [22] = assay: Activation of ERK phosphorylation in human HeLa cells at 1 uM in presence of 10 uM CuCl2 after 24 hrs by Western blot
[23] = Activation of JNK phosphorylation in human HeLa cells at 1 uM in presence of 10 uM CuCl2 after 24 hrs by Western blot
[24] = target: T1, MAP kinase p38 (Homo sapiens); assay: Activation of p38 phosphorylation in human HeLa cells at 1 uM in presence of 10 uM CuCl2 after 24 hrs by Western blot
HeLa [25] = assay: Activation of ERK phosphorylation in human HeLa cells at 1 uM in presence of 10 uM CuCl2 after 48 hrs by Western blot
[26] = Activation of JNK phosphorylation in human HeLa cells at 1 uM in presence of 10 uM CuCl2 after 48 hrs by Western blot
[27] = target: T1, MAP kinase p38 (Homo sapiens); assay: Activation of p38 phosphorylation in human HeLa cells at 1 uM in presence of 10 uM CuCl2 after 48 hrs by Western blot

Q: With `Cc1ccc(S(=O)(=O)N2CCN(Cc3cc([N+](=O)[O-])c4cccnc4c3O)CC2)cc1` as the compound, how does the GI50 (HeLa [1]) read?
A: 710 nM

Q: What about the GI50 [2] of the same compound?
A: 1900 nM

Q: And the Activity (HeLa [3])?
A: Active

Q: And the Activity [4]?
A: Active

Q: What about the Activity [5] of the same compound?
A: Active

Q: What about the Activity (HeLa [6]) of the same compound?
A: Active

Q: And the Activity [7]?
A: Active

Q: What about the GI50 [8] of the same compound?
A: 14600 nM

Q: What about the GI50 [9] of the same compound?
A: 5900 nM

Q: What about the GI50 (HeLa [10]) of the same compound?
A: 650 nM

Q: And the GI50 (HeLa [11])?
A: 250 nM

Q: And the GI50 (HeLa [12])?
A: 60 nM

Q: What about the GI50 (HeLa [13]) of the same compound?
A: 480 nM

Q: What about the GI50 (HeLa [14]) of the same compound?
A: 260 nM

Q: And the Activity (HeLa [15])?
A: 6.77%

Q: And the Activity (HeLa [16])?
A: 17.5%

Q: What about the Activity (HeLa [17]) of the same compound?
A: 18.57%

Q: What about the Activity (HeLa [18]) of the same compound?
A: 1.34%

Q: And the Activity (HeLa [19])?
A: 1.58%

Q: And the Activity (HeLa [20])?
A: Active

Q: What about the Activity [21] of the same compound?
A: Active

Q: What about the Activity (HeLa [22]) of the same compound?
A: Active

Q: What about the Activity [23] of the same compound?
A: Active

Q: And the Activity [24]?
A: Active

Q: What about the Activity (HeLa [25]) of the same compound?
A: Active

Q: What about the Activity [26] of the same compound?
A: Active

Q: And the Activity [27]?
A: Active
